Experimental data from ChEMBL document CHEMBL3632550, “Saponarin activates AMPK in a calcium-dependent manner and suppresses gluconeogenesis and increases glucose uptake via phosphorylation of CRTC2 and HDAC5” (Bioorg Med Chem Lett, 2015).
The source made the active and inactive calls. The rule behind the calls is not given here.

Biological target: AMP-activated protein kinase, AMPK (Homo sapiens) (UniProt P54646+O43741+P54619+Q9UGJ0+Q9Y478+Q13131+Q9UGI9)
Assay: Activation of AMPK in human HepG2 cells assessed as reduction of gluconeogenesis at 1 mM after 24 hrs by enzymatic colorimetric assay
Type: cell-based
In short: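 HepG2 cells seeded in DMEM with 10% FBS, switched next day to FBS-free medium and treated 24 h. Medium then replaced by glucose-free, phenol red-free DMEM with 20 mM sodium lactate and 2 mM sodium pyruvate. After 6 h, glucose released into the medium was measured by enzymatic colorimetric assay and normalized to total cell protein. Mean ± SEM; one-way ANOVA with Tukey test.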

CN(C)C(=N)NC(=N)N
Activity: Active
